System: E. coli BW25113 ΔtolC growth inhibition, OD615
Assay: E. coli ΔtolC antibacterial growth inhibition – strain BW25113 ΔtolC::kan, dose response (AID 617)
Summary of the method: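 Test system: E. coli BW25113 ΔtolC::kan bacteria / Buffer or medium: kanamycin-containing LB broth, 50 µg/mL / Compound: serial dilution series of compound / Incubation: bacterial growth with compound for 20 h, 37 °C / Measured by: OD615 / Read-out basis: growth-inhibition IC50 from four-parameter logistic curve, bounds set to 0% and 100%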

Row | Compound | IC50
1 | CC1CC(C)CN(C(=O)CSc2nnc(-c3ccc(Cl)s3)o2)C1 (configuration not stated) | 17.4 µM
2 | O=C(Cc1ccccc1)Nc1ccccc1N1CCN(c2ccccc2)CC1 | 64.5 µM
3 | O=c1cc(O)c2c(=O)n3c4c(cccc4c2o1)CCC3 | 2.82 µM
4 | Cc1cc(Cl)ccc1OCC(=O)Nc1ccccc1N1CCOCC1 | 8.64 µM
5 | Cc1ccc(C)c(N2CCN(C(=O)c3cc4sccc4n3C)CC2)c1 | 15.1 µM
6 | Cc1oc(C(C)(C)C)cc1C(=O)Nc1ccc2c(c1)OCCO2 | 18.9 µM
7 | Cn1c(-c2ccccc2)cc2c3no[n+]([O-])c3ccc21 | 5.09 µM
8 | Cc1sc(NC(=O)c2ccco2)c(CN2CCN(c3ccccn3)CC2)c1C | 9.55 µM
9 | COc1ccccc1OCC(=O)N(Cc1nc(-c2ccccc2)no1)C1CCCCC1 | 12.7 µM
10 | Cc1cc(C)c2cc(CN(CCO)C(c3nnnn3Cc3ccc(F)cc3)C(C)C)c(=O)[nH]c2c1 (configuration not stated) | 21.7 µM
11 | CSc1ccc(-c2cc(=O)c3ccccc3o2)cc1 | 42.1 µM
12 | CCOC(=O)c1c(NC(=O)CSc2nnc(C)c(=O)[nH]2)sc2c1CCC2 | 10.6 µM
13 | O=C(OC1CCCCC1)c1ccc(NC(=O)c2ccco2)cc1 | 6.09 µM
14 | CSc1ncc(Cl)c(C(=O)C(C#N)c2nc3c(C)cc(C)cc3c(=O)[nH]2)n1 (configuration not stated) | 3.28 µM
15 | CCCCOC(=O)CSc1nnc(-c2ccc(Cl)cc2Cl)o1 | 19.4 µM
16 | Cn1ncc(C#N)c1/N=C/N(Cc1ccccc1)Cc1ccccc1 | 7.5 µM
17 | CS(=O)c1nc(-c2ccc(Br)cc2)cc(-c2ccccc2)c1C#N (configuration not stated) | 10.4 µM
18 | COC(=O)c1ccc(CSc2nc3ccccc3o2)cc1 | 20.2 µM
19 | COc1ccc(Nc2nc(N3CCCC3)c3ccccc3n2)cc1 | 18.3 µM
20 | c1ccc2c(c1)CCN(c1nc3cc4c(cc3s1)OCCO4)C2 | 14.8 µM
21 | CCc1cc(C(=O)Cc2ccc(F)cc2)c(O)cc1O | 7.76 µM

Row | Compound | IC50
22 | COc1ccc(CCNC(=O)c2cc3sc(Cl)cc3n2C)cc1OC | 30.8 µM
23 | O=C(CSc1ncn(-c2ccccc2)n1)Nc1nc2c(s1)CCCC2 | 16.9 µM
24 | CCCCCn1c(-c2ccco2)nc2nc3ccccc3nc21 | 84.8 µM
25 | O=C(Cc1ccccc1F)Nc1nc(-c2cccs2)cs1 | 6.95 µM
26 | C=CCc1c(C)nc(SCc2nc3ccccc3c(=O)[nH]2)[nH]c1=O | 6.54 µM
27 | COc1cc(C2C(C(=O)c3ccc(C)o3)=C(O)C(=O)N2c2cc(C)on2)cc(Br)c1O (configuration not stated) | 24.7 µM
28 | COc1ccc(C(=O)Nn2cnc3scc(-c4cccs4)c3c2=O)c(O)c1 | 3.24 µM
29 | O=C(Nc1cccc(Cl)c1)N(CCN1CCOCC1)Cc1cccc(Cl)c1 | 6.44 µM
30 | CC1CCc2nc(NC(=O)c3cc(C(C)(C)C)nn3C)sc2C1 (configuration not stated) | 12.4 µM
31 | COC(=O)c1ccc(NC(=O)CN2CCN(c3cccc(Cl)c3)CC2)cc1 | 21.7 µM
32 | O=C(Nc1nnc(-c2ccc3c(c2)CCCC3)o1)C1COc2ccccc2O1 (configuration not stated) | 0.45 µM
33 | COc1ccccc1N1CCN(Cc2nc(N)nc(Nc3ccc(C)c(Cl)c3)n2)CC1 | 9.02 µM
34 | Cc1ccccc1CSc1nc2n(n1)C(c1cccs1)C1=C(CCCC1=O)N2 (configuration not stated) | 8.42 µM
35 | CC(=Nc1ccc(O)cc1)c1sc2ccccc2c1O | 0.89 µM
36 | CC(C)Cn1c(=O)c(C(=O)Nc2ccncc2)c(O)c2ccccc21 | 3.34 µM
37 | c1ccc(CN(Cc2ccco2)C(c2ccncc2)c2nnnn2C2CCCC2)cc1 (configuration not stated) | 13.2 µM
38 | CCOC(=O)c1ccccc1NC(=O)c1c(F)c(F)c(F)c(F)c1F | 23 µM
39 | N#CCSc1nc2c(c(C3CC=CCC3)c1C#N)CCC2 (configuration not stated) | 12.9 µM
40 | CCOC(=O)c1c(C)oc2ccc(NS(=O)(=O)c3ccc4c5c(cccc35)C(=O)N4)cc12 | 16.3 µM
41 | Clc1ccc(Cn2ncc3c(NCc4ccco4)ncnc32)c(Cl)c1 | 53.4 µM
42 | COc1ccc(-c2cnc(SCC(=O)Nc3ccc4c(c3)OCO4)n2Cc2ccco2)cc1 | 11.1 µM

Row | Compound | IC50
43 | Cc1csc(SCC(=O)Nc2nc(-c3ccccc3)cs2)n1 | 14.1 µM
44 | O=C(Nc1ccccc1)Nc1ccc(S(=O)(=O)N2CCCCC2)cc1 | 10.3 µM
45 | CC1CC(N(C(=O)c2ccco2)c2ccccc2)c2ccccc2N1 (configuration not stated) | 13.4 µM
46 | Cc1onc(-c2ccccc2Cl)c1C(=O)Nc1sc2c(c1C#N)CCC2 | 7.5 µM
47 | CN(c1cccc(NC(=O)Nc2cccc(Cl)c2)c1)S(C)(=O)=O | 12.7 µM
48 | O=C(c1ccco1)N1CCN(c2ncnc3c2[nH]c2ccc(Br)cc23)CC1 | 44.5 µM
49 | COCCn1nnnc1C(C(C)C)N(Cc1ccccc1)Cc1cc2cc(OC)ccc2[nH]c1=O (configuration not stated) | 11 µM
50 | C/C(CCc1oc2ccccc2c1-c1ccc(C)o1)=N/O | 14.2 µM
51 | O=C(Oc1ccccc1)c1cc2ccccc2o1 | 23.1 µM
52 | CCCc1nc(SCC(=O)N2CCCc3ccccc32)c2c(=O)n(C)c(=O)n(C)c2n1 | 11.6 µM
53 | N#Cc1nc(COc2ccccc2)oc1N1CCN(Cc2ccccc2)CC1 | 14.3 µM
54 | Cc1ccc2[nH]c(=O)c(CN(Cc3nnnn3Cc3ccccc3)C3CCCC3)cc2c1 | 53.3 µM
55 | CC(C)Cn1c(=O)c(C(=O)Nc2cnccn2)c(O)c2ccccc21 | 14 µM
56 | CCN(CC)c1ccc(C(=O)Nc2cccc(F)c2)cc1 | 8.06 µM
57 | Cc1cc(C)cc(-n2ccnc2SCC(=O)Nc2ccc3c(c2)OCCO3)c1 | 28.1 µM
58 | COC(=O)c1cccc(-n2nnnc2SCC(=O)Nc2nc3c(s2)CCCC3)c1 | 15.8 µM
59 | CCc1cc(/C(Cc2ccc3ccccc3n2)=N\O)c(O)cc1O | 8.41 µM
60 | Cc1ccc(C)c(N2CCN(C(=O)c3ccccc3Br)CC2)c1 | 11.2 µM
61 | CCOc1ccccc1NC(=O)c1cc(CC(C)C)oc1C | 21.8 µM
62 | COc1ccc(C2(O)CC3CCC(C2)N3c2cc(C)nc(-c3ccccc3)n2)cc1 (configuration not stated) | 11.7 µM
63 | CC1CCCN(S(=O)(=O)c2ccc(C(=O)Nc3nnc(-c4ccccc4Cl)o3)cc2)C1 (configuration not stated) | 0.41 µM

Row | Compound | IC50
64 | COC(=O)c1[nH]c2ccc(C)cc2c1NS(=O)(=O)c1ccc(F)c(C)c1 | 1.75 µM
65 | Cc1ccc(C(=O)Nc2nc(COc3ccccc3)cs2)s1 | 101 µM
66 | Cc1[nH]c2ccccc2c1NC(=O)CN1CCN(c2cccc(C(F)(F)F)c2)CC1 | 12.5 µM
67 | CCOC(=O)c1c(C)n(C)c2ccc(OCC(O)Cn3nc(C)c(Br)c3C)cc12 (configuration not stated) | 5.74 µM
68 | COC(=O)c1ccc(Oc2nc(N3CCCCC3)nc(N3CCOCC3)n2)cc1 | 20.3 µM
69 | CCCOc1ccc(C2C(C(=O)c3ccc(C)o3)=C(O)C(=O)N2Cc2cccnc2)cc1 (configuration not stated) | 36.1 µM
70 | CC1CN(S(=O)(=O)c2ccc(C(=O)Nc3nnc(-c4ccc5c(c4)CCCC5)o3)cc2)CC(C)O1 (configuration not stated) | 0.77 µM
71 | CCc1ccccc1N(CC)C(=O)CCc1nc(-c2ccc(C)cc2)no1 | 11.2 µM
72 | Cc1ccc(Cl)cc1N1CCN(C(=O)CCS(=O)(=O)c2cccc3nonc23)CC1 | 44 µM
73 | CCOC(=O)c1c(-c2ccccc2)oc2ccc(OC(=O)N(C)C)cc12 | 9.1 µM
74 | CCNc1nc(SCc2ccccc2)nc(N2CCOCC2)n1 | 17.8 µM
75 | COc1c(N2CCNC(C)C2)c(F)cc2c(=O)c(C(=O)O)cn(C3CC3)c12 (configuration not stated) | < 0.2 µM
76 | CCCOc1ccc2oc(=O)c3c(c2c1)CCCN3C(=O)CN1CCc2ccccc2C1 | 14.1 µM
77 | Cc1[nH]n2c(=O)c3c(nc2c1-c1ccc(Cl)cc1)CCC3 | 4.09 µM
78 | COc1ccc2nc(NC(=O)C3CCCN(S(=O)(=O)c4cccs4)C3)sc2c1 (configuration not stated) | 26 µM
79 | Cc1ccc(O)c(C(=O)CC(=O)c2cccc(F)c2)c1 | 11.6 µM
80 | Cc1cc(C)cc(Nc2cc(=O)n(C3CCCCC3)c(=O)[nH]2)c1 | 2.8 µM
81 | CC(C)Cn1c(N)c(C(=O)NCc2cccs2)c2nc3ccccc3nc21 | 12.9 µM
82 | COc1cc(-c2nnc(SCc3ccccc3Cl)o2)cc(OC)c1OC | 10.2 µM
